Laboratory results from paper PMC4437580 (Bioorganic & medicinal chemistry letters, 2014).

Columns and labels:
[1] = system: MDA-MB-231 cells; assay: Cell viability, trypan blue exclusion; assay type: cell-based; details: drug 24 μM, 24-hour treatment
Procedure, shortened: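 MDA-MB-231 cells grown to 80% confluence, harvested, seeded at 1.5 × 10^5 cells/mL and left overnight. Medium replaced with FBS-free medium containing test compound at 24 μM. FBS added after 1 h, then a further 24 h exposure. Cell density counted by trypan blue exclusion. Viability (%) = treated density / DMSO-only control density × 100.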

[2] = target: untagged Asf1 (Homo sapiens, UniProt Q9Y294); assay: ALPHA binding studies with Asf1; details: two different versions of ALPHA; data not shown
[3] = target: Asf1-H3/H4 (Homo sapiens, UniProt Q9Y294); assay: Asf1-H3/H4 binding inhibition
Asf1-H3/H4, sequence (Q9Y294 1-155): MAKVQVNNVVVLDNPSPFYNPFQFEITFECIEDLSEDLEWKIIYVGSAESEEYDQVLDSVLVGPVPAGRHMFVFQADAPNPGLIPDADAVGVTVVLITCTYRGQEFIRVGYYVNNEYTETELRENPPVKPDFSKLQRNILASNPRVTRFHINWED

untagged Asf1, sequence (Q9Y294 1-155): as above

Structure (SMILES)	Asf1-H3/H4 binding potency/activity, in words [3]	other results
COc1ccc(-c2cc([C@@H](O)[C@@H]3CCCCN3)c3ccccc3n2)cc1.Cl [Compound 1]		Cell viability (cytotoxicity), in words [1]: potently inhibit cell viability; Binding to untagged Asf1, in words [2]: not to bind
O=C(N/N=C/c1cc(Br)ccc1O)c1ccncc1 [Compound 47]	significant boost in potency	Assay interference (metal scavenging) ([3]; upon further analysis): false positive results
COc1cc(/C=N/N(C)C(=O)c2ccc(NC(=O)c3ccccc3)cc2)cc(Br)c1O [Compound 52]	tolerated	

Second part, led by results:

Asf1-H3/H4 binding potency/activity, in words [3]	Structure (SMILES)	other results
significant loss of potency	COc1cc(/C=N/NC(=O)c2ccc(NC(C)=O)cc2)cc(Br)c1O [Compound 18]	
ineffective	COc1cc(/C=N/NC(=O)C2CCNCC2)cc(Br)c1O [Compound 25]	
ineffective	COc1cc(/C=N/NC(=O)C2CCOCC2)cc(Br)c1O [Compound 26]	
did not improve potency	COc1cc(/C=N/NC(=O)c2ccc(NC(=O)c3ccccc3)c(COCCN(C)C)c2)cc(Br)c1O [Compound 33]	
